PMI act: activators of human phosphomannose isomerase; P34949; purified human PMI, coupled resazurin fluorescence, 20 min; active compounds read high; 1 = vehicle control, 0 substrate-free wells; activation factor at 20 µM; 0.005% of 190,000 active; AID 1214;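 active = activation factor of 2 or more at 20 µM, relative to plate controls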
ABCG2 inh: human ABCG2 inhibition, ABCB1 as counter-screen. inhibition, % at 6.6 µM. IgMXP3 cells, JC-1 efflux, flow cytometry. 0.1% of 190,000 active. AID 1325;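 active = inhibition above 80%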;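 note: 0% = DMSO and 100% = nicardipine control wells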
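test system = two drug-resistant human cell lines, ABCG2 and ABCB1 | amount = 3 million cells/mL final, two lines in 1:1 ratio | reagent = JC-1 transporter substrate | doses = one concentration, 6.6 µM final | incubation = 10 min at 25 °C | signal = flow cytometric JC-1 green MFI at 530 nm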
PMI act satM6P: increases human PMI activity with near-saturating mannose 6-phosphate; activation factor at 20 µM; coupled PMI enzyme assay, resazurin fluorescence, 20 min; active compounds read high; 1 = untreated enzyme, 0 = substrate-free blank; P34949; 0.34% of 190,000 active;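 active = activation factor of 2 or more at 20 µM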
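Test system – human PMI in coupled enzyme assay · Timing – 20 min incubation at room temperature · Detection – Diaphorase-driven resazurin-to-resorufin fluorescence, excitation 544, emission 590 nm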
ABCB1 block: human ABCB1 inhibition, ABCG2 as counter-screen. 0.067% of 190,000 active. CCRF-Adr cells, JC-1 efflux, flow cytometry. AID 1326. inhibition, % at 6.6 µM. P08183; in the data active = inhibition above about 40%;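 note: 0% = vehicle and 100% = reference inhibitor; higher value means more JC-1 retained so stronger ABCB1 efflux block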
Cl transport mod: modulators of human KCC2 chloride dependent transport | B-score of Tl+ flux slope (higher = more flux/activation; lower = inhibition) at 10 µM | AID 1456 | KCC2 cells, thallium flux FluoZin-2 fluorescence | 2.2% of 190,000 active;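 active = thallium flux slope and its plate-corrected score both differing from the plate sample mean at a set confidence after two filtering rounds, in either direction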;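 note: slope of fluorescence scaled to starting intensity during 10 to 20 s after thallium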
ROMK primary: human ROMK K+ channel modulation, primary screen | P48048 | Tet-inducible ROMK, thallium flux fluorescence; actives lie on both sides | B-score at 10 µM | 2% of 130,000 active;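 active = signal ratio slope over the read window, or its plate-corrected B-score, at least 3 SD from the plate mean, either direction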;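 note: B-score of the F/F0 ratio slope over 7 to 12 s after thallium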
ROMK hit retest: human ROMK channel modulation, retest confirmation | ROMK thallium flux, fluorescence ratio; active compounds read low | shares compounds with ROMK primary | normalized thallium flux (F/F0 slope) at 10 µM | 54% of 3,000 active;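 active = Flux at 10 µM at least 3 SD below or above vehicle control mean in one or both replicates; inconclusive = no clear call, values can overlap the other calls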
* hit, by the source's call; ? = inconclusive; · = no result given. The list is not random: actives were taken first. Their share in the collection is about 3.3%.

SMILES | PMI act | ABCG2 inh | PMI act satM6P | ABCB1 block | Cl transport mod | ROMK primary | ROMK hit retest
Cc1cccc(NC2=NC(=S)N(c3ccc(C(=O)O)cc3)C23CCCCC3)c1 | 1 | 2 | 1 | 0 | -0.0065 | · | ·
Cc1cc(NC(=O)CCCC(=O)NCc2cccs2)no1 | 1 | 5 | 1 | 0 | · | 0.9 | ·
CC(C)OCCCNC(=O)c1ccc(NS(C)(=O)=O)cc1 | 1 | 6 | 1 | 0 | -0.21 | · | 0.076
COC(=O)CSc1nnc(-c2ccc(NS(=O)(=O)c3ccccc3)cc2)o1 | 1.1 | 1 | 1.1 | 0 | -0.12 | -3.5* | 0.056*
CCCn1c(=O)[nH]c(=O)c2c1nc(-c1ccc(OC)c(Br)c1)n2CCOC | 1 | 24 | 0.7 | 1 | 1.4 | 0.49 | ·
CCC(C)NC(=S)NNC(=O)c1ccc(C(C)(C)C)cc1 (configuration not stated) | 1.2 | 3 | 1.2 | 1 | 0.071 | · | ?
O=C1CC(/C=C/c2ccc([N+](=O)[O-])cc2)=Nc2ccccc2N1 | · | · | · | · | -0.78 | · | 0.057*
O=C(Nc1ccccc1C(=O)N1CCCCC1)NC1CCCCC1 | 0.9 | 0 | 0.9 | 0 | 0.7 | 0.24 | ·
Cc1cccc(N2CCN(C(c3ccccc3)c3nnnn3C(C)(C)C)CC2)c1C (configuration not stated) | 1 | 6 | 1 | 2 | -0.027 | -3.3* | 0.088
O=S(=O)(Nc1nc2ccccc2nc1-[n+]1cccc(N=C([O-])c2ccccc2Cl)c1)c1ccccc1 | · | · | · | · | 0.8 | · | 0.053*
COc1ccc(-n2nnnc2SCC(=O)NCc2ccco2)cc1OC | 1.1 | 8 | 1 | 1 | 0.1 | · | 0.077
COc1ccc(C(C#N)c2ccc(=O)[nH]n2)cc1 (configuration not stated) | 0.9 | -2 | 0.9 | 0 | -0.064 | 0.65 | ·
COc1ccc(-c2oc3ccccc3c(=O)c2OCC(=O)O)cc1 | 1 | 3 | 1.1 | 0 | -0.1 | 1.8 | ·
CCOC(=O)C1=C(C)OC(N)=C(C#N)C1c1ccc(C)s1 (configuration not stated) | 0.9 | 4 | 0.8 | 0 | -0.7 | 3.2* | 0.064*
CCCn1c(C)cc(C(=O)COC(=O)c2ccc[nH]c2=O)c1C | 1 | 1 | 0.9 | 0 | -0.25 | · | ·
O=C(c1nc2ccc(Cl)cn2c1CNCCn1ccnc1)N1CCCCCCC1 | 1 | -1 | 1 | -1 | · | -0.037 | ·
COCCOC(=O)c1c(NC(=O)CN2c3ccccc3CC2C)sc(C(N)=O)c1C (configuration not stated) | 0.9 | 2 | 0.8 | 2 | -1.9 | 2.2* | ?
FC(F)(F)c1ccc(Nc2nnnc3ccccc23)cc1 | 1.1 | 6 | 1.1 | 0 | -0.22 | 0.38 | ·
COc1ccc(C(=O)/C=C/C(=O)N(Cc2ccccc2OC)C(C(=O)NC2CCCCC2)c2ccncc2)c(O)c1 (configuration not stated) | 0.9 | -2 | 0.9 | 0 | -1.2 | -3.7* | 0.066*
C=CCn1c(N)c(C(=O)NCC2CCCO2)c2nc3ccccc3nc21 (configuration not stated) | 0.8 | 3 | 0.4 | 2 | · | · | 0.066*
CC(C)(C)NC(=O)C(=O)N/N=C/c1ccc(Br)cc1 | 1.1 | 1 | 1.1 | 0 | · | -0.62 | ·
CCCn1c(O)c(N=N)c2ccccc21 | 1 | 1 | 1.1 | 0 | -0.0017 | 0.23 | ·
Cc1cccc(CSc2nnc3c(n2)[nH]c2ccccc23)c1 | · | · | · | · | -1.3 | · | ·
COc1ccc(CN(C)C2CCCCC2)c(C)c1C | 1.1 | 0 | 1.1 | 0 | 2.4 | -4* | 0.068*
CCOc1ccc(C(=O)/C=C/Nc2ccc(S(=O)(=O)Nc3onc(C)c3C)cc2)cc1 | 1 | -2 | 1.1 | -2 | -0.49 | 2.7* | 0.089
CC1Cc2ccccc2N1CC(=O)NC(c1ccccc1)c1ccccc1 (configuration not stated) | 0.8 | 0 | 0.9 | 1 | 0.46 | 0.011 | ·
CC1(C)CC(=O)C/C(=N\NC(=O)Cc2ccccc2)C1 | 1 | 0 | 1.1 | 0 | -0.71 | -0.2 | ·
CSc1cccc(NC(=S)N(CCCN2CCCC(C)C2)Cc2cccs2)c1 (configuration not stated) | 1 | 1 | 1 | 1 | 0.36 | -4.4* | 0.058*
Cc1ccc(NCc2nnc(SCC(=O)NCc3ccco3)n2CC2CCCO2)cc1Cl (configuration not stated) | 0.9 | 2 | 1 | 0 | -0.87 | -2.8* | 0.067*
